TNAP inh hiacc: human TNAP enzyme inhibitors, primary screen, biochemical, luminescent, high phosphate acceptor level, uHTS | purified TNAP, CDP-star luminescence, 1 M DEA | inhibition, % at 20 µM | hit rate 0.03% among 200,000 | AID 1135, 2008;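 active = over 50% inhibition of tissue-nonspecific alkaline phosphatase at 20 µM in the single-dose screen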;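 also: plate controls were DMSO wells for no effect and EDTA-quenched wells as full inhibition for full effect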
Target sequence (P05186 whole entry, looked up): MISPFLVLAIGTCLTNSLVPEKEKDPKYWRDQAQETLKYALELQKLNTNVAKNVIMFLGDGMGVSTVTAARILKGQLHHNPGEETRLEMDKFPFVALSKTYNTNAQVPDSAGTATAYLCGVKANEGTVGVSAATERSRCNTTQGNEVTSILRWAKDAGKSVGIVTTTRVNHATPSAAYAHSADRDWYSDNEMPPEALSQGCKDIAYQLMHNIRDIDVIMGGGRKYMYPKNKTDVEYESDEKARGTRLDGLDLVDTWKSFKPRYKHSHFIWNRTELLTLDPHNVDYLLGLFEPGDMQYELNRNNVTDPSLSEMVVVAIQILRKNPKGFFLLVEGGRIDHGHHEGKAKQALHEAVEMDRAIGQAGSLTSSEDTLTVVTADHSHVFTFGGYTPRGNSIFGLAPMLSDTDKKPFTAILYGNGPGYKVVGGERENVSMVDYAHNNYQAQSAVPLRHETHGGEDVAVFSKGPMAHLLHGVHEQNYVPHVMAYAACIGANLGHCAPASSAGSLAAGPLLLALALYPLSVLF
S1P4 antag: S1P4 receptor antagonists, primary screen, cell-based | S1P4-expressing cells, antagonist mode, reporter read-out | hit rate 0.26% among 220,000 | AID 1510, 2009 | inhibition, % at 4.98 µM; in the data active = inhibition above about 29%;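 also: 0% = wells stimulated with agonist and 100% = vehicle wells without agonist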
S1P4 ag: S1P4 receptor agonists, primary screen, cell-based; Sphingosine 1-phosphate receptor 4 (Homo sapiens), O95977; activation, % at 4.98 µM; hit rate 0.35% among 220,000; S1P4-expressing cell line, agonist reporter assay; in the data active = activation above about 11%;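 also: 0% = DMSO vehicle and 100% = reference agonist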
TNAP act hiacc: TNAP activators at high phosphate acceptor level, primary screen, biochemical, luminescence, uHTS | Alkaline phosphatase, tissue-nonspecific isozyme (Homo sapiens), P05186 | purified TNAP, CDP-star luminescence, 1 M DEA, 30 min; hits give high values; 0 = EDTA background, 1 = DMSO-only activity | activation factor at 20 µM | 200,000 tested, under 10 active;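 active = activation factor at least 2 at 20 µM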
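Measured by: Luminescent substrate turnover signal | Test system: Human TNAP | Input: TNAP 1/800 final | Dosing: 20 µM single point | Schedule: 30 min, room temperature | Controls: EDTA wells as negative control, DMSO wells as positive control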
S1P3 antagonist: S1P3 receptor antagonists, primary screen, cell-based; Sphingosine 1-phosphate receptor 3 (Homo sapiens), Q99500; CHO S1P3 NFAT-BLA reporter, FRET fluorescence, antagonist mode; inhibition, % at 4.98 µM; hit rate 0.27% among 170,000; AID 485, 2006;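 active = inhibition above the plate cutoff, the mean inhibition of test wells on that plate plus 3 SD, cut at about 28% in these data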;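 also: cells challenged with S1P at its EC80 of 0.8 µM; blue over green emission ratio from cleaved BLA substrate after 4 h stimulation; 0% = S1P-stimulated wells and 100% = unstimulated DMSO-only wells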
TNAP inh no acc: human TNAP enzyme inhibitors, primary screen, biochemical, luminescent, no phosphate acceptor, uHTS; hit rate 0.26% among 200,000; Alkaline phosphatase, tissue-nonspecific isozyme (Homo sapiens), P05186; purified TNAP, CDP-star luminescence, 30 min; inhibition, % at 20 µM; AID 1012, 2008;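 active = tissue-nonspecific alkaline phosphatase inhibition above about 50% at 20 µM in the single-dose screen, limit read from the data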;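 also: 0% = DMSO negative control and 100% = EDTA positive control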
S1P4 ag conf: S1P4 receptor agonists, retest, confirmation, cell-based, high throughput | activation, % at 4.98 µM | AID 1523, 2009 | S1P4 agonist cell-based reporter assay | hit rate 7% among 740 | shares compounds with S1P4 ag; in the data active = activation above about 12%;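 also: 0% = vehicle and 100% = full reference agonist response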
S1P1 agonist: S1P1 receptor agonists, human, counter-screen for S1P4 agonist project, cell-based; hit rate 4% among 740; AID 1563, 2009; S1P1 agonist cell-based assay, activation; shares compounds with S1P4 ag; activation, % at 4.98 µM; in the data active = activation above about 21%;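 also: 0% = vehicle wells and 100% = reference agonist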
An asterisk follows results filed as active; / = no result given. An excerpt weighted towards active compounds, which were near 1.1% of everything screened.

SMILES	TNAP inh hiacc	S1P4 antag	S1P4 ag	TNAP act hiacc	S1P3 antagonist	TNAP inh no acc	S1P4 ag conf	S1P1 agonist
COc1ccccc1CNC(=O)CSc1ccc(-c2ccncc2)nn1	-2	-2	29*	1	-5	7	-1	5
O=C(CS(=O)(=O)c1c[nH]c2ccccc12)N1CCc2ccccc21	15	16	-2	0.9	-6	31	/	/
O=C(Cn1cnc([N+](=O)[O-])n1)N/N=C/c1cc(Cl)ccc1O	-5	-1	0	1.1	-12	-73	/	/
COc1cccc(NC(C(=O)Nc2cccc(C(C)=O)c2)c2ccccc2)c1 (configuration not stated)	-5	-15	14*	1	-6	14	-2	2
Cn1c(Cn2cnc([N+](=O)[O-])n2)nnc1SCC(=O)Nc1cccc(Cl)c1	0	-14	-1	1	11	-3	/	/
COc1ccc(C2CC(c3cccs3)=NN2c2ccc(C=O)cc2)cc1 (configuration not stated)	-4	-6	23*	1	17	-9	17*	21*
O=C(NC(=S)NCC1CCCO1)c1ccco1 (configuration not stated)	-4	-5	14*	1	-1	0	0	0
COc1cc2c(cc1OC)/C(=C/c1ccc(Br)cc1)C(=O)OC2	-4	-4	149*	1	-16	-8	-2	-4
O=C(COc1ccccc1)Nc1cccc2nsnc12	-5	-3	1	1	18	-10	/	/
COc1ccc(NC(=O)c2ccc(Oc3ncccn3)cc2)cc1	-5	-8	-1	1	-7	-11	/	/
O=[n+]1c2c(n([O-])c3cc(F)ccc31)CCCC2	-8	-8	21*	1.1	4	1	-2	-7
COC(=O)[C@H](Cc1c[nH]c2ccccc12)NC(=O)Nc1ccccc1OC	/	9	-2	/	-19	/	/	/
O=C(Cn1cncn1)NCc1ccc(Cl)cc1	-2	-11	13*	1	-1	11	-2	-6
Clc1ccc(/C=C\c2nccc3c2[nH]c2ccccc23)cc1	0	-21	23*	1	-76	-6	25*	84*
O=C(c1ccc(NS(=O)(=O)c2cccc3cccnc23)cc1)N1CCCCC1	-2	5	23*	1	-11	-7	-1	-4
CC(C)(C)c1ccc(C(=O)N2CCC(C(=O)NCc3ccncc3)CC2)cc1	2	-8	16*	1	-10	-5	0	-1
Cc1ccc2cccc(S(=O)(=O)N3CCCc4ccccc43)c2n1	-3	4	3	1	6	-7	/	/
CC(=O)Oc1ccc(N2C(=O)C3C4C=CC(CO)(O4)C3C2=O)cc1 (configuration not stated)	-9	-7	2	1.1	/	-3	/	/
COc1ccc(-c2c(C#N)c(N)nc3c2CCc2ccccc2-3)cc1OC	-3	-13	14*	1	/	-6	18*	10
CN(C)c1ccc(N2C(=O)CC(Sc3ccccc3C(=O)O)C2=O)cc1 (configuration not stated)	2	-1	11*	1	1	5	-1	-7
COC(=O)c1csc(S(=O)(=O)N2CCCCC2)c1OC	/	1	0	/	-12	/	/	/
CCC(C)(C)NC(=O)C(c1ccccn1)N(C(=O)c1csnn1)c1ccc(C)c(C)c1 (configuration not stated)	-2	-14	0	1	-7	-13	/	/
CCCC(=O)Oc1ccc(-c2nccc(C(OC)OC)n2)cc1	-3	7	-1	1	-34	-10	/	/
O=C(N/C(=C/c1ccc(Br)cc1)C(=O)N1CCCC1)c1cccs1	3	-2	13*	1	-9	-2	-2	-1
Cc1ccc2[nH]c(=O)c(CN(C)C(=O)c3cccs3)cc2c1	0	-11	22*	1	-23	-6	-3	-7
SMILES	TNAP inh hiacc	S1P4 antag	S1P4 ag	TNAP act hiacc	S1P3 antagonist	TNAP inh no acc	S1P4 ag conf	S1P1 agonist
COc1ccc(CC(=O)Nc2cccc(SC)c2)cc1	-5	-8	3	1.1	1	-8	/	/
Cc1cccc(Cn2nc(C)cc2NC(=O)CCCn2ccc([N+](=O)[O-])n2)c1	1	-36	0	1	-23	-2	/	/
COCCn1c(=NC(=O)c2ccc3c(c2)OCCO3)sc2cc(S(N)(=O)=O)ccc21	3	-4	16*	1	4	3	-1	-6
Cc1cc(-n2c(=O)c(C#N)cc3c(=O)n4ccccc4nc32)no1	-2	-74	28*	1	-99	-10	20*	34*
Cc1cccc(Cc2ccc(Cl)nn2)c1	-3	-6	1	1	-13	-7	/	/
O=C(NCC1CCCO1)c1ccc2c(=O)n(CC3CCCO3)c(SCC(=O)N3CCCC3)nc2c1 (configuration not stated)	1	-2	1	1	-1	-4	/	/
O=C(NCc1ccco1)C(c1ccc(F)cc1)N(C(=O)Cc1cccs1)c1cccnc1 (configuration not stated)	0	9	0	1	3	-4	/	/
COc1ccc(S(=O)(=O)/N=C2/C=CC(=O)C(C)=C2C)cc1	-5	-7	-3	1.1	/	-10	/	/
COc1ccc(N2CC(C(=O)NC3=NCCS3)CC2=O)cc1 (configuration not stated)	-4	-6	0	1	-20	-10	/	/
Cc1c(C(N)=O)sc2ncn(CC(=O)NCCc3ccccc3)c(=O)c12	-6	-4	-1	1.1	3	-15	/	/
Cc1cc(C)n(S(=O)(=O)c2ccc(C)c(C)c2C)n1	2	-21	0	1	-13	-5	/	/
CCC(C)(C)n1nnnc1C(c1ccncc1)N1CCN(c2cccc(OC)c2)CC1 (configuration not stated)	2	-7	1	1	-12	6	/	/
COc1cc(CC(=O)Nc2cccc(SC)c2)cc(OC)c1OC	-3	-11	45*	1	0	-11	-1	-3
O=C(c1ccc(NC(=S)Nc2ccc(Cl)c(Cl)c2)cc1)N1CCCC1	-2	-24	23*	1	-18	1	-2	-2
C=CCn1c(=N)c(C(=O)NCCCOC)cc2c(=O)n3cc(C)ccc3nc21	-6	-7	12*	1.1	-4	-10	0	0

High-throughput results from PubChem BioAssay.
